Legend:
Format in all cases: functional
MCF7 = test: Cytotoxicity against human MCF7 cells assessed as cell growth at 10 '-5 M after 48 hrs by sulforhodamine B assay; details: MCF7, 48 h, read-out: Activity
T47D = test: Cytotoxicity against human T47D cells assessed as cell growth at 0.1 uM after 48 hrs by sulforhodamine B assay; details: read-out: Activity
[1] = Cytotoxicity against human Hs 578T cells assessed as cell growth at 0.01 uM after 48 hrs by sulforhodamine B assay; details: read-out: Activity
Method in brief: (§1)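 Five-dose NCI panel run at 0.01, 0.1, 1, 10 and 100 µM. Cells were in RPMI 1640 with 5% FBS and 2 mM L-glutamine, seeded at 5000–40,000 cells/well and pre-incubated 24 h. Drug was diluted from a DMSO stock into medium with 50 µg/ml gentamicin. Exposure was 48 h at 37 °C, 5% CO2. Cells were fixed with cold TCA and stained with 0.4% SRB, read at 515 nm. Percent growth came from time-zero, control and test absorbances.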

SK-OV-3 = test: Cytotoxicity against human SKOV3 cells assessed as cell growth at 10 '-5 M after 48 hrs by sulforhodamine B assay; details: SK-OV-3, 48 h, read-out: Activity
MDA-MB-231 = test: Cytotoxicity against human MDA-MB-231 cells assessed as cell growth at 1 uM after 48 hrs by sulforhodamine B assay; details: MDA-MB-231, 48 h, read-out: Activity
MOLT-4 = test: Cytotoxicity against human MOLT4 cells assessed as cell growth at 0.01 uM after 48 hrs by sulforhodamine B assay; details: MOLT-4, 48 h, read-out: Activity
786-0 = test: Cytotoxicity against human 786-0 cells assessed as cell growth at 10 '-5 M after 48 hrs by sulforhodamine B assay; details: 786-0, 48 h, read-out: Activity
Method in brief: (§2)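 Primary NCI-60 single-dose screen at 10 µM. Cells were grown in RPMI 1640 with 5% FBS and 2 mM L-glutamine and plated 24 h before drug addition. Compound was solubilized in DMSO, then exposed for 48 h at 37 °C under 5% CO2. Cells were TCA-fixed and stained with SRB, and absorbance was read at 515 nm. Growth was expressed relative to time-zero and untreated controls.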

RPMI-8226 = test: Cytotoxicity against human RPMI8226 cells assessed as cell growth at 100 uM after 48 hrs by sulforhodamine B assay; details: RPMI-8226, 48 h, read-out: Activity
OVCAR-4 [2] = test: Cytotoxicity against human OVCAR4 cells assessed as cell growth at 10 uM after 48 hrs by sulforhodamine B assay; details: OVCAR-4, 48 h, read-out: Activity
OVCAR-4 [3] = test: Cytotoxicity against human OVCAR4 cells assessed as cell growth at 1 uM after 48 hrs by sulforhodamine B assay; details: OVCAR-4, 48 h, read-out: Activity
RXF 393 [4] = test: Cytotoxicity against human RXF393 cells assessed as cell growth at 10 uM after 48 hrs by sulforhodamine B assay; details: RXF 393, 48 h, read-out: Activity
IGROV-1 [5] = test: Cytotoxicity against human IGROV1 cells assessed as cell growth at 0.01 uM after 48 hrs by sulforhodamine B assay; details: IGROV-1, 48 h, read-out: Activity
UACC-257 [6] = test: Cytotoxicity against human UACC257 cells assessed as cell growth at 100 uM after 48 hrs by sulforhodamine B assay; details: UACC-257, 48 h, read-out: Activity
ACHN = test: Cytotoxicity against human ACHN cells assessed as cell growth at 10 '-5 M after 48 hrs by sulforhodamine B assay; details: read-out: Activity; method in brief: as §2
SR [7] = test: Growth inhibition of human SR cells after 48 hrs by sulforhodamine B assay; details: for CC50: read-out: LC50 (the source's name)
Method in brief: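 Leukemia suspension lines were grown in RPMI 1640 with 5% FBS and 2 mM L-glutamine and plated at 5000–40,000 cells/well with 24 h preincubation. They were treated at 0.01, 0.1, 1, 10 and 100 µM (DMSO stock) for 48 h at 37 °C. Settled cells were fixed with 80% TCA (16% final) and stained with 0.4% SRB in 1% acetic acid, then read at 515 nm. GI50 was calculated against time-zero and control wells.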

UACC-62 [8] = test: Cytotoxicity against human UACC62 cells assessed as cell growth at 0.1 uM after 48 hrs by sulforhodamine B assay; details: UACC-62, 48 h, read-out: Activity
IGROV-1 [9] = test: Cytotoxicity against human IGROV1 cells assessed as cell growth at 10 uM after 48 hrs by sulforhodamine B assay; details: IGROV-1, 48 h, read-out: Activity
HT-29 = test: Cytotoxicity against human HT-29 cells assessed as cell growth at 1 uM after 48 hrs by sulforhodamine B assay; details: HT-29, 48 h, read-out: Activity; method in brief: as §1
TK-10 = test: Cytotoxicity against human TK10 cells assessed as cell growth at 0.01 uM after 48 hrs by sulforhodamine B assay; details: TK-10, 48 h, read-out: Activity
SR [10] = test: Cytotoxicity against human SR cells assessed as cell growth at 0.01 uM after 48 hrs by sulforhodamine B assay; details: read-out: Activity
UACC-62 [11] = test: Cytotoxicity against human UACC62 cells assessed as cell growth at 0.01 uM after 48 hrs by sulforhodamine B assay; details: UACC-62, 48 h, read-out: Activity
HL-60(TB) = test: Cytotoxicity against human HL-60(TB) cells assessed as cell growth at 0.1 uM after 48 hrs by sulforhodamine B assay; details: HL-60, 48 h, read-out: Activity
Method in brief: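 NCI five-dose screen on the HL-60(TB) leukaemia line, grown in RPMI 1640 with 5% FBS and 2 mM L-glutamine and plated for 24 h before dosing. DMSO stocks were diluted in medium. Cells were exposed 48 h at 37 °C, then settled cells were fixed in 16% TCA (final) and stained with SRB, absorbance 515 nm. Percent growth = (Ti−Tz)/(C−Tz)×100, or (Ti−Tz)/Tz×100 when Ti<Tz.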

HCT-116 = test: Cytotoxicity against human HCT116 cells assessed as cell growth at 10 '-5 M after 48 hrs by sulforhodamine B assay; details: HCT-116, 48 h, read-out: Activity
Method in brief: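 Primary one-dose screen across the NCI 60-line panel at 10 µM. Cells were grown in RPMI 1640 with 5% FBS and 2 mM L-glutamine and held 24 h before drug. Drug was diluted from a DMSO concentrate. Exposure was 48 h at 37 °C, 5% CO2. Cells were fixed with TCA and stained with SRB, with absorbance read at 515 nm. Percent growth was calculated against time-zero and untreated control.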

UACC-62 [12] = test: Cytotoxicity against human UACC62 cells assessed as cell growth at 100 uM after 48 hrs by sulforhodamine B assay; details: UACC-62, 48 h, read-out: Activity
UACC-257 [13] = test: Cytotoxicity against human UACC257 cells assessed as cell growth at 0.1 uM after 48 hrs by sulforhodamine B assay; details: UACC-257, 48 h, read-out: Activity
MDA-MB-435 = test: Cytotoxicity against human MDA-MB-435 cells assessed as cell growth at 10 '-5 M after 48 hrs by sulforhodamine B assay; details: MDA-MB-435, 48 h, read-out: Activity
SNB-75 = test: Cytotoxicity against human SNB75 cells assessed as cell growth at 0.1 uM after 48 hrs by sulforhodamine B assay; details: SNB-75, 48 h, read-out: Activity
RXF 393 [14] = test: Cytotoxicity against human RXF393 cells assessed as cell growth at 0.01 uM after 48 hrs by sulforhodamine B assay; details: RXF 393, 48 h, read-out: Activity

**Q.** Which results are given for `Cc1ccc2nc(Nc3c(C)cccc3C)sc2c1`?
**A.** growth at 10 µM (MCF7): 19.8%; growth at 0.1 µM (T47D): 96%; growth at 0.01 µM [1]: 92%; growth at 10 µM (SK-OV-3): 47.1%; growth at 1 µM (MDA-MB-231): 37%; growth at 0.01 µM (MOLT-4): 104%; growth at 10 µM (786-0): 57.8%; growth at 100 µM (RPMI-8226): 73%; growth at 10 µM (OVCAR-4 [2]): 55%; growth at 1 µM (OVCAR-4 [3]): 71%; growth at 10 µM (RXF 393 [4]): 27%; growth at 0.01 µM (IGROV-1 [5]): 107%; growth at 100 µM (UACC-257 [6]): 73%; growth at 10 µM (ACHN): 52.2%; GI50 (SR [7]): 0.412 µM; TGI (SR [7]): > 100 µM; CC50 (SR [7]): > 100 µM; growth at 0.1 µM (UACC-62 [8]): 85%; growth at 10 µM (IGROV-1 [9]): 42%; growth at 1 µM (HT-29): 39%; growth at 0.01 µM (TK-10): 104%; growth at 0.01 µM (SR [10]): 98%; growth at 0.01 µM (UACC-62 [11]): 92%; growth at 0.1 µM (HL-60(TB)): 106%; growth at 10 µM (HCT-116): 19.4%; growth at 100 µM (UACC-62 [12]): 37%; growth at 0.1 µM (UACC-257 [13]): 99%; growth at 10 µM (MDA-MB-435): -23.7%; growth at 0.1 µM (SNB-75): 61%; growth at 0.01 µM (RXF 393 [14]): 94%

**Q.** What does the source list for `Clc1cccc(Cl)c1Nc1nc2cccc(Cl)c2s1`?
**A.** growth at 10 µM (MCF7): -14.7%; growth at 0.1 µM (T47D): 102%; growth at 0.01 µM [1]: 87%; growth at 10 µM (SK-OV-3): 6.87%; growth at 1 µM (MDA-MB-231): 17%; growth at 0.01 µM (MOLT-4): 107%; growth at 10 µM (786-0): -59.7%; growth at 100 µM (RPMI-8226): -13%; growth at 10 µM (OVCAR-4 [2]): -90%; growth at 1 µM (OVCAR-4 [3]): 44%; growth at 10 µM (RXF 393 [4]): -73%; growth at 0.01 µM (IGROV-1 [5]): 114%; growth at 100 µM (UACC-257 [6]): -67%; growth at 10 µM (ACHN): -18.9%; GI50 (SR [7]): 1.03 µM; TGI (SR [7]): 3.24 µM; CC50 (SR [7]): > 100 µM; growth at 0.1 µM (UACC-62 [8]): 86%; growth at 10 µM (IGROV-1 [9]): -55%; growth at 1 µM (HT-29): 65%; growth at 0.01 µM (TK-10): 98%; growth at 0.01 µM (SR [10]): 100%; growth at 0.01 µM (UACC-62 [11]): 94%; growth at 0.1 µM (HL-60(TB)): 103%; growth at 10 µM (HCT-116): -87.1%; growth at 100 µM (UACC-62 [12]): -94%; growth at 0.1 µM (UACC-257 [13]): 101%; growth at 10 µM (MDA-MB-435): -55.9%; growth at 0.1 µM (SNB-75): 85%; growth at 0.01 µM (RXF 393 [14]): 94%

Source: ChEMBL document CHEMBL2040734, “Benzothiazoles: search for anticancer agents” (2012)
